KCNQ1 pot = human KCNQ1 channel potentiation or activation | P51787 | CHO-K1 KCNQ1, thallium flux FluxOR fluorescence; stronger effect = higher value | B-score at 10 µM | 310,000 compounds, 0.35% hits | AID 2648;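 active = fluorescence ratio B-score, a plate-corrected score, at least three library SD, with initial intensity B-score within 5 SD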
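Assay system: CHO-K1 cells stably expressing KCNQ1; Medium: assay buffer with matched DMSO; Also added: K+/Tl+ depolarizing stimulus; Dosing: single dose; Timing: dye 90 min, compound 20 min, room temperature; Measured by: kinetic FluxOR thallium fluorescence, 10-s 1-Hz baseline, 110-s post-stimulus read; Read-out: peak-minus-minimum fluorescence over initial fluorescence, negative-control normalized, B-scored.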
hERG rescue = compounds protecting human hERG from proarrhythmic drug block | Q12809 | activation (rescue from dofetilide block), less the hit threshold, % at 10 µM | 310,000 compounds, 0.51% hits | CHO-hERG, FluxOR thallium flux, dofetilide IC70 present | AID 1511;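 active = activation above the mean of controls blocked by dofetilide plus 5 SD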;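 also: thallium influx through hERG after potassium depolarization seen as dye fluorescence rise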
KCNK9 inh = human KCNK9 channel inhibition; 310,000 compounds, 1.2% hits; Q9NPC2; B-score at 10 µM; HEK293 KCNK9, FluxOR thallium flux fluorescence; stronger effect = lower value;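 active = ratio B-score over 3 SD below the library mean, with starting fluorescence within 5 SD of its mean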;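 also: negative B-score means less thallium flux so channel inhibition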
KCC2 mod = KCC2 (human) Cl- transport modulation. 190,000 compounds, 2.2% hits. Q9H2X9. B-score of Tl+ flux slope (higher = more flux/activation; lower = inhibition) at 10 µM. KCC2 cells, thallium flux FluoZin-2 fluorescence. AID 1456;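 active = thallium flux slope and its plate-corrected score both differing from the plate sample mean at a set confidence after two filtering rounds, in either direction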;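 also: slope of fluorescence scaled to starting intensity during 10 to 20 s after thallium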
Target sequence (Q9H2X9 whole entry, looked up): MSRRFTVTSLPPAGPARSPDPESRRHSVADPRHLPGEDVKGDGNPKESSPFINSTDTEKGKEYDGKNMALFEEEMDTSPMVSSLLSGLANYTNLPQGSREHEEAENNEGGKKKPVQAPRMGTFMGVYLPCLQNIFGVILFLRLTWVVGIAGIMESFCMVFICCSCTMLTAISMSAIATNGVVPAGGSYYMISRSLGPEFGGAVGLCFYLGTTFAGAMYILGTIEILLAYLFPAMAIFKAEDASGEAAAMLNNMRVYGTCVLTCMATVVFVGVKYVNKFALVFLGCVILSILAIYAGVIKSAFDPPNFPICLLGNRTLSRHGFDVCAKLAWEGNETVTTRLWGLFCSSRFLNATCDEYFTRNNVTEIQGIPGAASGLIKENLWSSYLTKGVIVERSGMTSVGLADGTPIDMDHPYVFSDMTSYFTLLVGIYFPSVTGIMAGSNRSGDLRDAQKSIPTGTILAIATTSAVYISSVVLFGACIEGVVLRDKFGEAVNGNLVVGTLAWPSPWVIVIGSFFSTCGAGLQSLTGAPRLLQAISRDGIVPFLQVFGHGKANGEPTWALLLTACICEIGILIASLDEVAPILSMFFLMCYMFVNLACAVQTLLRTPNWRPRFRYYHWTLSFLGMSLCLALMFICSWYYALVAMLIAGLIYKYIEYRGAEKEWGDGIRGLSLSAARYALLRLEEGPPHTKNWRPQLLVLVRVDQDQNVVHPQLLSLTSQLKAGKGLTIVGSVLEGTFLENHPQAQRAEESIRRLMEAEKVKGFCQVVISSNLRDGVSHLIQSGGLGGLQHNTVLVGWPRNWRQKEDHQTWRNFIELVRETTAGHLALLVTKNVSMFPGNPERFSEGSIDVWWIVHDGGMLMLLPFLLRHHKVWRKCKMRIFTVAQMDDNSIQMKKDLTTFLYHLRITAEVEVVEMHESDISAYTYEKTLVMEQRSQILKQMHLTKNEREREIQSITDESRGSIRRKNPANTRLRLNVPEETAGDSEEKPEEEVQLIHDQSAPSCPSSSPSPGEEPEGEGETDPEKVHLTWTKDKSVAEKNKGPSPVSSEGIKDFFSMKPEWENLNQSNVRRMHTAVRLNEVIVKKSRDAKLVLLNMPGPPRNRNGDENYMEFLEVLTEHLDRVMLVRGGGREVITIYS
KCNK3 inh = human KCNK3 channel inhibition, primary screen | O14649 | CHO-KCNK3 thallium flux, FluxOR fluorescence; stronger effect = lower value | B-score at 10 µM | 340,000 compounds, 0.84% hits;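 active = B-score under library mean minus 4 SD, starting fluorescence ratio at most library mean plus 5 SD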;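 also: more negative B-score means stronger inhibition of thallium flux through KCNK3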
KCNQ1 block = inhibitors of human KCNQ1 potassium channel. B-score at 10 µM. CHO-K1 KCNQ1, FluxOR thallium flux fluorescence; stronger effect = higher value. AID 2642. 310,000 compounds, 1.3% hits;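 active = compounds whose thallium flux B-score, printed positive for inhibition, exceeds three library SD while starting fluorescence stays within three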;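 also: channel opened by potassium depolarization with thallium stimulus after 20 min compound exposure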
KCNQ1 inh valid = confirmation of human KCNQ1 potassium channel inhibitors. shares compounds with KCNQ1 block. KCNQ1 cell line, FluxOR thallium flux fluorescence. inhibition, % at 10 µM. 1,600 compounds, 93% hits. AID 588353;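 active = primary screen active, with duplicate mean exceeding buffer control mean plus 3 SD of buffer wells, cut at about 28% in these data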;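 also: 0% = buffer control ratio and 100% = XE991 inhibitor control ratio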
CHO KCNQ1 ctr = KCNQ1 inhibitor counter-screen hit in parental CHO cells; fluorescence ratio (Tl flux) at 10 µM; shares compounds with KCNQ1 block; AID 588366; 1,600 compounds, 21% hits; parental CHO-K1, FluxOR thallium flux fluorescence ratio; stronger effect = lower value; zero means no signal rise above baseline;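 active = mean of duplicate thallium-flux fluorescence ratios in parental host cells more than 5 SD below the buffer control mean, cut at about 0.38 in these data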;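 also: ratio is peak minus minimum fluorescence divided by baseline fluorescence; actives read low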
KCNQ1 APC inh = confirmation of human KCNQ1 potassium channel inhibitors by electrophysiology; shares compounds with KCNQ1 block; 490 compounds, 20% hits; KCNQ1-CHO cells, automated patch clamp current; AID 624120; calls only at 10 µM;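 active = KCNQ1 current drop exceeding 3 SD of negative control wells, seen in both duplicate runs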;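 also: steady state current during a 2 s step from -80 to +40 mV; negative values mean current inhibition and positive values mean potentiation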
KCNQ2 spec = KCNQ1 inhibitor that also blocks rat KCNQ2 channel | shares compounds with KCNQ1 block | KCNQ2 cells, FluxOR thallium flux fluorescence | inhibition, % at 10 µM | 1,600 compounds, 71% hits | AID 651746;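 active = mean percent inhibition of the KCNQ2 thallium signal more than 5 SD above the buffer-only control wells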;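 also: KCNQ2 expressed in CHO cells; 0% = buffer control wells and 100% = XE-991 inhibitor control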
KCNQ1 KCNE1 spec = human KCNQ1/KCNE1 inhibition in KCNQ1 specificity screen; KCNQ1/KCNE1 cells, FluxOR thallium flux fluorescence; inhibition, % at 10 µM; shares compounds with KCNQ1 block; 1,600 compounds, 77% hits;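 active = mean percent inhibition of duplicate wells above the buffer-only control mean plus 3 SD of those controls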;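 also: 0% = buffer only wells and 100% = XE-991 inhibitor control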
The depositor's hits bear a star; i = inactive; · = no result given; + = active, no number. Most compounds without a hit are left out; they make up all but 4.1% or so of the library.

SMILES	KCNQ1 pot	hERG rescue	KCNK9 inh	KCC2 mod	KCNK3 inh	KCNQ1 block	KCNQ1 inh valid	CHO KCNQ1 ctr	KCNQ2 spec	KCNQ1 KCNE1 spec	others
CC(Nc1ccc(Cl)cc1)c1cc(Cl)ccc1O (stereo not drawn)	i	-7.4	i	-0.00308	i	6*	123.5*	0.483	i	152.5%*
Cc1cc(C)c(CSc2ncc(-c3ccc([N+](=O)[O-])cc3)[nH]2)c(C)c1	i	-8.9	i	-0.00405	i	16*	140.0*	0.426	92.7%*	184.5%*	KCNQ1 APC inh=i
COc1ccccc1Cn1c(=S)[nH]c2ccccc2c1=O	i	2.3	i	·	i	i	·	·	·	·
CCCCCOc1ccc(Br)cc1CSC(=N)N	i	-27.2	i	1.25	i	9*	125.0*	0.369*	86.3%*	94.5%*
CN(CC(=O)Nc1cccc(F)c1)C(=O)CN1C(=O)C2CCCCC2C1=O (stereo not drawn)	·	·	·	·	i	·	·	·	·	·
Cc1ccc(Cl)cc1N1CCN(S(=O)(=O)c2ccc3c(c2)OCCO3)CC1	i	-0.3	i	-0.253	i	7*	113.0*	0.395	78.0%*	128.0%*
CC(=O)Nc1ccc(S(=O)(=O)N(C)Cc2cnn(C)c2)cc1	i	-3.3	i	·	i	i	·	·	·	·
CC1Sc2ccc(S(=O)(=O)N3CCC(C(=O)NCC(C)c4ccccc4)CC3)cc2NC1=O (stereo not drawn)	i	-11.1	i	·	i	7*	56.0*	0.528	i	i
COC(=O)c1ccc(Cl)c(NC(=O)NC23CC4CC(CC(C4)C2)C3)c1	i	-18.2	i	0.456	i	10*	131.0*	0.436	108.3%*	170.5%*
CC(C)NC(=O)c1ccccc1NS(=O)(=O)c1ccc(Br)s1	i	-9.8	i	·	i	8*	0.0	0.503	i	55.5%*
CCN1CCN(c2ccc(S(=O)(=O)N3CCCCC3)cc2NC(=O)c2cc3ccccc3o2)CC1	i	-16.2	i	·	i	i	·	·	·	·
CC(C)c1nc(SCC(=O)N2c3ccccc3CC2C)c2ccccc2n1 (stereo not drawn)	i	-12.4	i	-1.66	i	9*	74.5*	0.377*	95.7%*	71.5%*
O=C(O)c1cnc(-c2ccccc2)nc1Sc1cccc(Cl)c1	i	-9.4	i	·	i	i	·	·	·	·
O=C(CSc1nnc(-c2ccncc2)o1)NC1CCCCC1	i	-6.8	i	0.551	i	i	·	·	·	·
Nc1c(C(=O)c2ccc(Cl)cc2)sc2nsc(SCCN3CCOCC3)c12	i	-12.4	i	0.206	i	i	·	·	·	·
COc1ccc([C@@H]2[C@@H]3C(=O)N(C(C)(C)C)C(=O)[C@@H]3[C@]3(Cc4ccccc4)C(=O)N(c4cccc(Cl)c4)C(=O)N23)cc1	i	-9.3	i	·	i	i	·	·	·	·
CC1CCCC(NC(=S)Nc2cccc(S(=O)(=O)N(C)C)c2)C1C (stereo not drawn)	i	-13.6	i	0.00969	i	8*	35.0*	0.512	i	i
O=C(NCC1COc2ccccc2O1)C1CCN(S(=O)(=O)c2ccc(Cl)cc2)CC1 (stereo not drawn)	·	·	·	·	i	·	·	·	·	·
O=C(COC(=O)c1ccccc1O)Nc1cccc2ccccc12	·	·	·	·	i	·	·	·	·	·
Cc1cc(C)cc(NC(=O)C2CCN(S(=O)(=O)c3ccc4c(c3)NC(=O)C(C)S4)CC2)c1 (stereo not drawn)	i	-10.8	i	·	i	7*	116.0*	0.496	97.7%*	131.0%*	KCNQ1 APC inh=i
O=C(/C=C/c1ccco1)NC(=S)Nc1cc(-c2nc3ccccc3s2)ccc1Cl	·	·	·	-0.0364	i	·	·	·	·	·
O=S(=O)(Nc1cc(Sc2ncn[nH]2)c(O)c2ccccc12)c1ccccc1	·	·	·	-1.3	i	·	·	·	·	·
Cc1ccc(C(=O)NC(=S)Nc2ccc(CN3CCCCC3)cc2)c(C)c1	i	-13.7	i	1.84	i	6*	57.5*	0.49	67.0%*	63.0%*
COc1ccc(-c2nc3cc(C)ccn3c2NCc2ccc3c(c2)OCO3)cc1	i	-25.4	i	-0.637	i	7*	98.5*	0.464	88.7%*	135.5%*	KCNQ1 APC inh=i
Nc1ncc(Br)cc1S(=O)(=O)Nc1cc(C(F)(F)F)cc(C(F)(F)F)c1	i	-11.1	i	·	i	10*	107.5*	0.455	i	i
SMILES	KCNQ1 pot	hERG rescue	KCNK9 inh	KCC2 mod	KCNK3 inh	KCNQ1 block	KCNQ1 inh valid	CHO KCNQ1 ctr	KCNQ2 spec	KCNQ1 KCNE1 spec	others
Cc1cc2cc3c(cc2nc1SCC(=O)N1c2ccccc2CC1C)OCO3 (stereo not drawn)	i	-3.8	i	0.842	i	6*	100.0*	0.35*	77.7%*	89.5%*
FC(F)Sc1ccc(NC(=S)NCc2ccccc2)cc1	i	-7.9	i	-1.81	i	8*	58.0*	0.594	93.3%*	i
CC1=CC(C)(C)N=C(Nc2nc(C)c3cc(C)cc(C)c3n2)N1	i	-24.4	i	0.833	i	6*	79.0*	0.513	70.0%*	59.0%*
CCC1(O)CC(c2ccccc2)=NN1C(=O)c1ccccc1F (stereo not drawn)	i	-1.6	i	·	i	i	·	·	·	·
CCOc1ccc(Nc2nc3ccccc3c(=O)s2)cc1	i	-11.7	i	0.896	i	i	·	·	·	·
O=C(c1ccc2c(c1)OCO2)N(Cc1ccco1)C1(C(=O)NC2CCCCC2)CCCCC1	i	-9.9	i	-0.787	i	6*	80.0*	0.364*	88.7%*	77.5%*
O=C(COc1ccc(Cl)cc1Br)Nc1ccncc1	i	-7.5	i	·	i	i	·	·	·	·
Cc1cccc(N(C(=O)CCC(=O)Nc2ccccn2)C(C(=O)NC(C)C)c2ccc(F)cc2)c1 (stereo not drawn)	i	-9.8	i	·	i	i	·	·	·	·
Cc1ccnc(Nc2nc(-c3ccccc3)cs2)c1	i	1.4	i	·	i	i	·	·	·	·
Cc1ccc(NC(=O)C2CCN(S(=O)(=O)c3ccc4c(c3)NC(=O)C(C)S4)CC2)cc1Cl (stereo not drawn)	i	-13.2	i	·	i	17*	126.0*	0.407	91.7%*	107.0%*	KCNQ1 APC inh=i
CCC(CC)C(=O)N1N=C(c2ccc(NS(C)(=O)=O)cc2)CC1c1ccc(C)cc1 (stereo not drawn)	i	-13.8	i	-0.0652	i	i	·	·	·	·
COc1ccc2cc(C(=O)NCc3ccccc3CN3CCCC3)ccc2c1	·	·	·	·	i	·	·	·	·	·

Screens (PubChem)
